Assay results taken from ChEMBL document CHEMBL3797026, “Caatinga plants: Natural and semi-synthetic compounds potentially active against Trichomonas vaginalis” (Bioorg Med Chem Lett, 2016).
In brackets after ≈: the same amount, converted by molar mass. Activity calls are given as the source filed them. The calls are words filed in the database; no cut-off is given here.

How the values were obtained:
Trichomonas vaginalis [1] = assay: Antitrichomonal activity against metronidazole-sensitive Trichomonas vaginalis ATCC 30236 clinical isolate trophozoites assessed as parasite viability at 100 uM after 24 hrs by trypan blue dye based hemocytometry; type: functional
How it was run: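 Single-concentration screen at 100 µM with trophozoites at 1.0 × 10^5/mL. Incubation was 24 h at 37 °C in 5.0% CO2, with a 0.62% DMSO vehicle control and 100 µM metronidazole as positive control. Viable parasites were counted by hemocytometer using motility, normal morphology and 0.2% trypan blue exclusion, and reported as % of untreated. Three experiments were run in triplicate.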

Trichomonas vaginalis [2] = assay: Antitrichomonal activity against metronidazole-sensitive Trichomonas vaginalis ATCC 30236 clinical isolate trophozoites assessed as rounded parasite at 50 uM after 2 hrs by scanning electron microscopic analysis; type: functional, organism-based
How it was run: (§1)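 Scanning EM: trophozoites (1.0 × 10^5/mL) were treated or not with 50 µM. They were fixed in 2.5% glutaraldehyde in 0.1 M sodium cacodylate pH 7.2, post-fixed in 1.0% OsO4 in the same buffer, and dehydrated in acetone. Untreated trophozoites served as control.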

HeLa [3] = assay: Cytotoxicity against human HeLa cells assessed as reduction in cell viability at 50 uM after 24 hrs by MTT assay; type: cell-based
How it was run: (§2)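 MTT assay: cells were grown in DMEM with 10% FBS at 37 °C in 5% CO2 and seeded at 3.0 × 10^4 or 1.0 × 10^4 cells/well overnight. Medium was replaced with fresh medium with or without 50 µM, with 0.2% Triton X-100 as positive control, for 24 or 48 h. MTT (0.5 mg/mL) was added for 1 h, formazan was dissolved in DMSO and read at 570 nm. Triplicates.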

[4] = Selectivity index, ratio of CC50 for african green monkey Vero cells to IC50 for metronidazole-sensitive Trichomonas vaginalis ATCC 30236 clinical isolate trophozoites after 48 hrs; type: functional
How it was run: (§3)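 Selectivity index calculated as CC50 in the mammalian line (MTT, 24 or 48 h exposure) divided by the anti-T. vaginalis IC50.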

Trichomonas vaginalis [5] = assay: Antitrichomonal activity against metronidazole-sensitive Trichomonas vaginalis ATCC 30236 clinical isolate trophozoites assessed as undulating membrane at 50 uM after 2 hrs by scanning electron microscopic analysis; type: functional, organism-based; how it was run: as §1
[6] = Cytotoxicity against HMVII cells assessed as reduction in cell viability after 24 hrs by MTT assay; type: cell-based, HMV-2; settings: human
Trichomonas vaginalis [7] = assay: Antitrichomonal activity against metronidazole-resistant Trichomonas vaginalis TV-LACM2R clinical isolate trophozoites assessed as reduction in parasite viability at 12.5 uM after 24 hrs by trypan blue dye based hemocytometry; type: functional, organism-based
How it was run: (§4)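 Trophozoites at 1.0 × 10^5/mL were incubated 24 h at 37 °C in 5.0% CO2. Viable parasites were counted by hemocytometer, judged by motility, normal morphology and exclusion of 0.2% trypan blue. Viability is expressed as a percentage of untreated parasites. Three independent parasite suspensions were each run in triplicate, reported as mean ± SD.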

Trichomonas vaginalis [8] = assay: Antitrichomonal activity against metronidazole-sensitive Trichomonas vaginalis ATCC 30236 clinical isolate trophozoites assessed as membrane projections and holes at 50 uM after 2 hrs by scanning microscopic analysis; type: functional, organism-based; how it was run: as §1
[9] = Selectivity index, ratio of CC50 for african green monkey Vero cells to IC50 for metronidazole-sensitive Trichomonas vaginalis ATCC 30236 clinical isolate trophozoites after 24 hrs; type: functional; how it was run: as §3
Trichomonas vaginalis [10] = assay: Antitrichomonal activity against metronidazole-sensitive Trichomonas vaginalis ATCC 30236 clinical isolate trophozoites assessed as decrease in parasite viability at 50 to 100 uM after 24 hrs by trypan blue dye based hemocytometry; type: functional, organism-based
How it was run: (§5)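 Trophozoites (1.0 × 10^5/mL) were cultured in TYM and exposed to a dilution series from 100 to 0.78 µM for 24 h. Viable counts were taken by hemocytometer with 0.2% trypan blue exclusion and compared with untreated parasites. To confirm the MIC, parasites were transferred to fresh TYM medium. Triplicates were run with three independent cultures.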

Trichomonas vaginalis [11] = assay: Antitrichomonal activity against metronidazole-sensitive Trichomonas vaginalis ATCC 30236 clinical isolate trophozoites assessed as parasite shape disruption at 50 uM after 2 hrs by scanning electron microscopy; type: functional, organism-based; how it was run: as §1
Trichomonas vaginalis [12] = assay: Antitrichomonal activity against metronidazole-sensitive Trichomonas vaginalis ATCC 30236 clinical isolate trophozoites assessed as appearance of flagella at 50 uM after 2 hrs by scanning electron microscopic analysis; type: functional, organism-based; how it was run: as §1
HeLa [13] = assay: Cytotoxicity against human HeLa cells assessed as reduction in cell viability at 50 uM after 48 hrs by MTT assay; type: cell-based; how it was run: as §2
Trichomonas vaginalis [14] = assay: Antitrichomonal activity against metronidazole-sensitive Trichomonas vaginalis ATCC 30236 clinical isolate trophozoites assessed as parasite viability after 2 to 12 hrs by FDA/PI dye staining based flow cytometry; type: functional, organism-based
How it was run: (§6)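 Flow cytometry: parasites were exposed or not to 50 µM for 0, 2, 4, 6 and 12 h, then co-stained with FDA and PI (10 µg/mL each) for 20 min. FDA-retaining cells with intact membranes were scored viable and PI-positive cells nonviable. Three parasite suspensions were tested in triplicate.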

[15] = Cytotoxicity against HMVII cells assessed as reduction in cell viability after 48 hrs by MTT assay; type: cell-based, HMV-2; settings: human
[16] = Cytotoxicity against HMVII cells assessed as reduction in cell viability at 50 uM after 24 hrs by MTT assay; type: cell-based; settings: human, hmv-2, 24 h; how it was run: as §2
Trichomonas vaginalis [17] = assay: Antitrichomonal activity against metronidazole-sensitive Trichomonas vaginalis ATCC 30236 clinical isolate trophozoites assessed as reduction of parasite viability after 2 hrs by FDA/PI dye staining based flow cytometry relative to control; type: functional; how it was run: as §6
Trichomonas vaginalis [18] = assay: Antitrichomonal activity against metronidazole-resistant Trichomonas vaginalis TV-LACM2R clinical isolate trophozoites assessed as reduction in parasite viability at 12.5 uM after 24 hrs by trypan blue dye based hemocytometry in presence of metronidazole; type: functional, organism-based; how it was run: as §4
Vero = assay: Cytotoxicity against african green monkey Vero cells assessed as reduction in cell viability at 50 uM after 24 to 48 hrs by MTT assay; type: cell-based; settings: chlorocebus sabaeus; how it was run: as §2
[19] = Selectivity index, ratio of CC50 for HMVII cells to IC50 for metronidazole-sensitive Trichomonas vaginalis ATCC 30236 clinical isolate trophozoites after 48 hrs; type: functional; how it was run: as §3
Trichomonas vaginalis [20] = assay: Antitrichomonal activity against metronidazole-sensitive Trichomonas vaginalis ATCC 30236 clinical isolate trophozoites assessed as parasite viability after 24 hrs by trypan blue dye based hemocytometry; type: functional, organism-based; settings: ATCC 30236, 24 h; how it was run: as §5
[21] = Cytotoxicity against HMVII cells assessed as reduction in cell viability at 50 uM after 48 hrs by MTT assay; type: cell-based; settings: human, hmv-2, 48 h; how it was run: as §2
[22] = Cytotoxicity against african green monkey Vero cells assessed as reduction in cell viability after 24 hrs by MTT assay; type: cell-based; settings: chlorocebus sabaeus
Trichomonas vaginalis [23] = assay: Antitrichomonal activity against metronidazole-sensitive Trichomonas vaginalis ATCC 30236 clinical isolate trophozoites assessed as inhibition of parasite growth at 50 uM after 12 to 24 hrs by hemocytometry; type: functional, organism-based
How it was run: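 Kinetic growth curve: trophozoites (1.0 × 10^5/mL) were incubated with or without 50 µM for 2, 4, 6, 12, 24, 48, 72 and 96 h. Parasites were counted by hemocytometer and expressed as trophozoites/mL relative to untreated controls.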

[24] = Cytotoxicity against african green monkey Vero cells assessed as reduction in cell viability after 48 hrs by MTT assay; type: cell-based; settings: chlorocebus sabaeus
[25] = Selectivity index, ratio of CC50 for HMVII cells to IC50 for metronidazole-sensitive Trichomonas vaginalis ATCC 30236 clinical isolate trophozoites after 24 hrs; type: functional; how it was run: as §3
Trichomonas vaginalis [26] = assay: Antitrichomonal activity against metronidazole-resistant Trichomonas vaginalis TV-LACM2R clinical isolate trophozoites; type: functional
Trichomonas vaginalis [27] = assay: Antitrichomonal activity against metronidazole-resistant Trichomonas vaginalis TV-LACM2R clinical isolate trophozoites assessed as reduction in parasite viability at 15 uM after 24 hrs by trypan blue dye based hemocytometry; type: functional; how it was run: as §4

C[C@H]1[C@H](C)CC[C@]2(C)CC[C@]3(C)C(=CC[C@@H]4[C@@]5(C)CC[C@H](O)C(C)(C)[C@@H]5CC[C@]43C)[C@H]12
Activity (Trichomonas vaginalis [1]): 76.1%

C=C(C)[C@@H]1CC[C@]2(C)CC[C@]3(C)[C@H](CC[C@@H]4[C@@]5(C)CC[C@H](OC(C)=O)C(C)(C)[C@@H]5CC[C@]43C)[C@@H]12 [LUPENYL ACETATE]
Activity (Trichomonas vaginalis [1]): 59.8%

C=C(C)[C@@H]1CC[C@]2(C)CC[C@]3(C)[C@H](CC[C@@H]4[C@@]5(C)CC[C@H](O)C(C)(C)[C@@H]5CC[C@]43C)[C@@H]12 [LUPEOL]
Activity (Trichomonas vaginalis [1]): 117.8%

C[C@H]1[C@H](C)CC[C@]2(C(=O)O)CC[C@]3(C)C(=CC[C@@H]4[C@@]5(C)CC[C@H](O)C(C)(C)[C@@H]5CC[C@]43C)[C@H]12 [URSOLIC ACID]
Activity (Trichomonas vaginalis [2]): Active | Activity (HeLa [3]): 50% | Ratio CC50/IC50 [4]: 1.02 | Activity (Trichomonas vaginalis [5]): Active | CC50 at 24 h [6]: 146 µM | Activity (Trichomonas vaginalis [7]): Active | Activity (Trichomonas vaginalis [8]): Active | Ratio CC50/IC50 [9]: 0.9 | Activity (Trichomonas vaginalis [10]): Active | Activity (Trichomonas vaginalis [11]): Active | Activity (Trichomonas vaginalis [12]): Active | Activity (HeLa [13]): 90% | Activity (Trichomonas vaginalis [14]): Active | CC50 at 48 h [15]: 69.5 µM | Activity [16]: 60% | Activity (Trichomonas vaginalis [17]): 98% | Activity (Trichomonas vaginalis [18]): Active | Activity (Vero): 30% | Ratio CC50/IC50 [19]: 1.97 | IC50 (Trichomonas vaginalis [20]): 35.3 µM | MIC (Trichomonas vaginalis [20]): 50 µM (≈ 22.8 µg/mL) | Activity (Trichomonas vaginalis [1]): 0% | Activity [21]: 90% | CC50 at 24 h [22]: 31.9 µM | growth inhibition (GI) (Trichomonas vaginalis [23]): Active | CC50 at 48 h [24]: 35.9 µM | Ratio CC50/IC50 [25]: 4.13

CC(=O)O[C@H]1CC[C@]2(C)[C@H]3CC=C4[C@@H]5CC(C)(C)CC[C@]5(C)CC[C@@]4(C)[C@]3(C)CC[C@H]2C1(C)C [beta-AMYRIN ACETATE]
Activity (Trichomonas vaginalis [1]): 54.5%

CC1(C)CC[C@]2(C)CC[C@]3(C)C(=CC[C@@H]4[C@@]5(C)CC[C@H](O)C(C)(C)[C@@H]5CC[C@]43C)[C@@H]2C1 [beta-AMYRIN]
Activity (Trichomonas vaginalis [1]): 84.3%

Cc1ncc([N+](=O)[O-])n1CCO [METRONIDAZOLE]
Activity (Trichomonas vaginalis [1]): 0% | MIC (Trichomonas vaginalis [26]): 73 µM (≈ 12.5 µg/mL) | Activity (Trichomonas vaginalis [27]): 80%

CC(=O)O[C@H]1CC[C@]2(C)[C@H]3CC=C4[C@@H]5[C@@H](C)[C@H](C)CC[C@]5(C)CC[C@@]4(C)[C@]3(C)CC[C@H]2C1(C)C
Activity (Trichomonas vaginalis [1]): 56.4%

CC1(C)CC[C@]2(C(=O)O)CC[C@]3(C)C(=CC[C@@H]4[C@@]5(C)CC[C@H](O)C(C)(C)[C@@H]5CC[C@]43C)[C@@H]2C1 [OLEANOLIC_ACID]
Activity (Trichomonas vaginalis [1]): 78.3%

CCCCCC(=O)O[C@H]1CC[C@]2(C)[C@H]3CC=C4[C@@H]5CC(C)(C)CC[C@]5(C)CC[C@@]4(C)[C@]3(C)CC[C@H]2C1(C)C
Activity (Trichomonas vaginalis [1]): 62.8%

CCCCCC(=O)O[C@H]1CC[C@]2(C)[C@H]3CC=C4[C@@H]5[C@@H](C)[C@H](C)CC[C@]5(C)CC[C@@]4(C)[C@]3(C)CC[C@H]2C1(C)C
Activity (Trichomonas vaginalis [1]): 56.2%

C=C(C)[C@@H]1CC[C@]2(C)CC[C@]3(C)[C@H](CC[C@@H]4[C@@]5(C)CC[C@H](OC(=O)CCCCC)C(C)(C)[C@@H]5CC[C@]43C)[C@@H]12
Activity (Trichomonas vaginalis [1]): 71.4%
